Here are results for 1 compound from ChEMBL document CHEMBL1126796, “2-(Alkylamino)nicotinic acid and analogs. Potent angiotensin II antagonists” (J Med Chem, 1993).

The assay deals with T1, Type-1 angiotensin II receptor (Oryctolagus cuniculus, UniProt P34976).
T1 sequence (P34976 whole entry): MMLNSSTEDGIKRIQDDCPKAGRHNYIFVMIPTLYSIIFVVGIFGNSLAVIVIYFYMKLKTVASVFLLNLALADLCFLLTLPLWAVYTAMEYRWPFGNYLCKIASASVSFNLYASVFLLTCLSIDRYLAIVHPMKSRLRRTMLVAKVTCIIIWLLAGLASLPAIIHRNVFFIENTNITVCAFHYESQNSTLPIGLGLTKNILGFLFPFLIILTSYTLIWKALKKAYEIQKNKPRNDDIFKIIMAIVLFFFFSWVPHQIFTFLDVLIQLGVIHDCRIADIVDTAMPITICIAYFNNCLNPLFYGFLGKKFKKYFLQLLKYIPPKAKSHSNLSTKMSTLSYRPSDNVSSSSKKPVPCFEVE
As to the kind of experiment: Antagonistic ability of angiotensin II to contract rabbit aorta. Format: functional, tissue-based. As to conditions: read-out: pA2 (converted). In short, it runs like this: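 Angiotensin II contraction of rabbit aortic rings. Full pA2 from several drug concentrations by Schild plot (log drug concentration vs log(EC50 ratio-1)); EC50 ratio is the angiotensin II EC50 with drug over that without drug.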

Turning to `CCc1cc(OCc2ccc(-c3ccccc3-c3nn[nH]n3)cc2)c2nc(OC(C)C)ccc2n1`, the Kb is 100 pM.
